The target in data set [1] is T1, Amine oxidase [flavin-containing] A (Rattus norvegicus, UniProt P21396).
T1 sequence (P21396 whole entry): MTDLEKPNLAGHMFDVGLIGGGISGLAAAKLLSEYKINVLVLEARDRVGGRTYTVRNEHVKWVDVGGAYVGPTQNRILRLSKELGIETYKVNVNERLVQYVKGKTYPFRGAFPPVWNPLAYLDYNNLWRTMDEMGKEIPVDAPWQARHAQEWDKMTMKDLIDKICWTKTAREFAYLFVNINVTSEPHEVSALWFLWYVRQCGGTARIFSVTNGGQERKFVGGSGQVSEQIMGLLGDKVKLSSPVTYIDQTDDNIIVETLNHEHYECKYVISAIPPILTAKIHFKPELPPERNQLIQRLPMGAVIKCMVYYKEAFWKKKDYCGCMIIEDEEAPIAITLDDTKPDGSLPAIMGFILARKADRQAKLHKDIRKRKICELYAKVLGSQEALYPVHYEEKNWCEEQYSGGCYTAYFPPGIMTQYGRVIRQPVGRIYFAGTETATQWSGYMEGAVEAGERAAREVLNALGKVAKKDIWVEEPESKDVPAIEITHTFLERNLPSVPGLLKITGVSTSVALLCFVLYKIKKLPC
Description: In vitro inhibitory concentration against Monoamine oxidase A of rat brain homogenates; value ranges from 1.3-5.6. It is filed as tissue-based.

For data set [2], the target named is T2, Amine oxidase [flavin-containing] B (Rattus norvegicus, UniProt P19643).
T2 sequence (P19643 whole entry): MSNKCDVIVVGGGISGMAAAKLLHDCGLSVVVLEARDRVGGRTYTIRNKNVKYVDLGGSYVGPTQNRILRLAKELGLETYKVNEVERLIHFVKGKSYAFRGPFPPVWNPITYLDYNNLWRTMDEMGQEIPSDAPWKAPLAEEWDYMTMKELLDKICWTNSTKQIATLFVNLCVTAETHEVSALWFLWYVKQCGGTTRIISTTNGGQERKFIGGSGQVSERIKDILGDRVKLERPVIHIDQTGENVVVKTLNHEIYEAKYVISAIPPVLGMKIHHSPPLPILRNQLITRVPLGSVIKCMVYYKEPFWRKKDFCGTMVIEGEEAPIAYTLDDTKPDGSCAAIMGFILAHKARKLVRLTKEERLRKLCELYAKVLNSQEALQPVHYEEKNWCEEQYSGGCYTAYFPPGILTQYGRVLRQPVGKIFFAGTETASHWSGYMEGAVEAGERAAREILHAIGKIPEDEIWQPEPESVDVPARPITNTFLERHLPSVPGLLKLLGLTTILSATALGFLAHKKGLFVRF
Briefly: In vitro inhibitory concentration against Monoamine oxidase B of rat brain homogenates; value ranges from 11-52. The class given is tissue-based.

The target in data set [3] is T3, Acetylcholinesterase (Homo sapiens, UniProt P22303). Description: In vitro inhibitory concentration against purified Acetylcholinesterase of human erythrocytes; value ranges from 0.18-0.32.
Data set [4] has as its target T4, Butyrylcholinesterase (Equus caballus, UniProt Q9N1N9). Briefly: In vitro inhibitory concentration against Butyrylcholinesterase of horse serum; value ranges from 0.16-0.41. Summed up: (§1)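 Ellman assay followed, with 200 µM butyrylthiocholine as substrate. Runs were in triplicate with four-point dose-response curves. IC50 and fiducial limits came from log concentration versus % inhibition.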

The target of data set [5] is T3, Acetylcholinesterase. Briefly: In vitro inhibitory concentration against purified Acetylcholinesterase of human erythrocytes; value ranges from 2.36-4.22.
Data set [6] is described as follows: Pseudo-first order rate constant for carbamoylation of ACHE at 5 (uM) concentration. It is filed as ADME. Summed up: (§2)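 Human erythrocyte AChE, Ellman method with 200 µM […] substrate, 0.1 M phosphate buffer pH 7.4, 37 °C. Progressive inhibition followed at 4–5 inhibitor concentrations. Pseudo-first-order carbamylation rate constants k_obs (min⁻¹) derived as per Bar-On et al. and reported ±SEM. Apparent bimolecular rate constant k_i calculated from these.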

A short description of data set [7]: Bimolecular rate constant for carbamoylation of ACHE. It is filed as ADME. Summed up:
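Human erythrocyte AChE preincubated with inhibitor at 37 °C in 0.1 M phosphate buffer, pH 7.4, under Ellman conditions with 200 µM […]. Pseudo-first-order rate constants (k_obs) for progressive inhibition were obtained at 4-5 inhibitor concentrations. The apparent bimolecular carbamylation constant k_i was calculated from these.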

Data set [8] in a line: Pseudo-first order rate constant for carbamoylation of ACHE at 40 (uM) concentration. The class given is ADME. In a few lines: as §2
Data set [9] is described as follows: Pseudo-first order rate constant for carbamoylation of ACHE at 20 (uM) concentration. It is filed as ADME. Summed up:
as §2

Data set [10] can be described thus: Pseudo-first order rate constant for carbamoylation of ACHE at 50 (uM) concentration. The class given is ADME. In a few lines:
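Human erythrocyte AChE, same Ellman conditions: 200 µM […], 60 min preincubation at 37 °C, 0.1 M phosphate pH 7.4. Progressive inhibition followed at 4-5 inhibitor concentrations. Pseudo-first-order k_obs (min⁻¹) derived per concentration; apparent bimolecular carbamylation constant k_i calculated from these.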

Data set [11] is described as follows: Pseudo-first order rate constant for carbamoylation of ACHE at 2.5(uM) concentration. The class given is ADME. In a few lines: as §2
Data set [12] has as its target T1, Amine oxidase [flavin-containing] A. Description: In vitro inhibitory concentration against Monoamine oxidase A of rat brain homogenates; value ranges from 8-43. It is filed as tissue-based.
The nature of data set [13]: Pseudo-first order rate constant for carbamoylation of ACHE at 10 (uM) concentration. It is filed as ADME. Summed up:
as §2

The target of data set [14] is T4, Butyrylcholinesterase. Description: In vitro inhibitory concentration against Butyrylcholinesterase of horse serum; value ranges from 0.64-0.89.
Data set [15] addresses T2, Amine oxidase [flavin-containing] B. Briefly: In vitro inhibitory concentration against Monoamine oxidase B of rat brain homogenates; value ranges from 0.8-2.9. The class given is tissue-based.
Data set [16] concerns the target T3, Acetylcholinesterase. Description: In vitro inhibitory concentration against purified Acetylcholinesterase of human erythrocytes; value ranges from 33.4-148.
The target of data set [17] is T3, Acetylcholinesterase.
Data set [18] addresses T4, Butyrylcholinesterase. Briefly: In vitro inhibitory concentration against Butyrylcholinesterase of horse serum; value ranges from 0.70-0.92. Summed up:
as §1

For data set [19], the target named is T3, Acetylcholinesterase. Description: In vitro inhibitory concentration against purified Acetylcholinesterase of human erythrocytes; value ranges from 7.33-61.5.
Data set [20] addresses T3, Acetylcholinesterase. This is another data set of the same source.
In data set [21] the target is T2, Amine oxidase [flavin-containing] B. Description: In vitro inhibitory concentration against Monoamine oxidase B of rat brain homogenates. It is filed as tissue-based.
Data set [22] deals with T3, Acetylcholinesterase. Description: In vitro inhibitory concentration against purified Acetylcholinesterase of human erythrocytes; value ranges from […]-[…].
The target in data set [23] is T4, Butyrylcholinesterase. Briefly: In vitro inhibitory concentration against Butyrylcholinesterase of horse serum; value ranges from 7.65-13.2. In a few lines: as §1
Data set [24] has as its target T1, Amine oxidase [flavin-containing] A. Briefly: In vitro inhibitory concentration against Monoamine oxidase A of rat brain homogenates 47-101. The class given is tissue-based.
Data set [25] addresses T3, Acetylcholinesterase. Briefly: In vitro inhibitory concentration against purified Acetylcholinesterase of human erythrocytes; value ranges from 0.025-0.027.
For data set [26], the target named is T1, Amine oxidase [flavin-containing] A. Briefly: In vitro inhibitory concentration against Monoamine oxidase A of rat brain homogenates; value ranges from 5.6-11.1. It is filed as tissue-based.
The target of data set [27] is T4, Butyrylcholinesterase. Briefly: In vitro inhibitory concentration against Butyrylcholinesterase of horse serum; value ranges from 0.038-0.064. Summed up: as §1
Data set [28] concerns the target T2, Amine oxidase [flavin-containing] B. Briefly: In vitro inhibitory concentration against Monoamine oxidase B of rat brain homogenates; value ranges from 590-900.
Data set [29] deals with T1, Amine oxidase [flavin-containing] A. Description: In vitro inhibitory concentration against Monoamine oxidase A of rat brain homogenates; value ranges from 260-420. The class given is tissue-based.
Data set [30] shares this target. Description: biochemical. The class given is tissue-based, Brain.
Data set [31] has as its target T3, Acetylcholinesterase. Briefly: In vitro inhibitory concentration against purified Acetylcholinesterase of human erythrocytes; value ranges from 8.99-49.4.
In data set [32] the target is T4, Butyrylcholinesterase. Description: In vitro inhibitory concentration against Butyrylcholinesterase of horse serum; value ranges from 0.76-4.2. In a few lines:
as §1

Data set [33] has as its target T3, Acetylcholinesterase. Description: In vitro inhibitory concentration against purified Acetylcholinesterase of human erythrocytes; value ranges from 0.49-0.58.

T3 sequence (P22303 whole entry): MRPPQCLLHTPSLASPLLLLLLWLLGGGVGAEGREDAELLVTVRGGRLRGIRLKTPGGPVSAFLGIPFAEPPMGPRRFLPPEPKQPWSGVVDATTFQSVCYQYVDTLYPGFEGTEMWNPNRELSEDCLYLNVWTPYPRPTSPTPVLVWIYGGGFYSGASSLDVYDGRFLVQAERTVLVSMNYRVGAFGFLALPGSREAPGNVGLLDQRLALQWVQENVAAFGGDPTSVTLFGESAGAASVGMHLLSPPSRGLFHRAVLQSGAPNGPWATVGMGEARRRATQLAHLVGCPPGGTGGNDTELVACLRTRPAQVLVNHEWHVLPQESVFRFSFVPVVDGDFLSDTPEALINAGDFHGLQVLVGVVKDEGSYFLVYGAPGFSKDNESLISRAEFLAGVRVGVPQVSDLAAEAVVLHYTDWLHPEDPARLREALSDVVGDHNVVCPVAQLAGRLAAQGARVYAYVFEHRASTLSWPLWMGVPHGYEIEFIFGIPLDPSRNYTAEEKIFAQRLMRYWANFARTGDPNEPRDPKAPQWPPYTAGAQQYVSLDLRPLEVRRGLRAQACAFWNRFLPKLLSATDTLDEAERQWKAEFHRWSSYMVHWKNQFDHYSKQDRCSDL
T4 sequence (Q9N1N9 whole entry): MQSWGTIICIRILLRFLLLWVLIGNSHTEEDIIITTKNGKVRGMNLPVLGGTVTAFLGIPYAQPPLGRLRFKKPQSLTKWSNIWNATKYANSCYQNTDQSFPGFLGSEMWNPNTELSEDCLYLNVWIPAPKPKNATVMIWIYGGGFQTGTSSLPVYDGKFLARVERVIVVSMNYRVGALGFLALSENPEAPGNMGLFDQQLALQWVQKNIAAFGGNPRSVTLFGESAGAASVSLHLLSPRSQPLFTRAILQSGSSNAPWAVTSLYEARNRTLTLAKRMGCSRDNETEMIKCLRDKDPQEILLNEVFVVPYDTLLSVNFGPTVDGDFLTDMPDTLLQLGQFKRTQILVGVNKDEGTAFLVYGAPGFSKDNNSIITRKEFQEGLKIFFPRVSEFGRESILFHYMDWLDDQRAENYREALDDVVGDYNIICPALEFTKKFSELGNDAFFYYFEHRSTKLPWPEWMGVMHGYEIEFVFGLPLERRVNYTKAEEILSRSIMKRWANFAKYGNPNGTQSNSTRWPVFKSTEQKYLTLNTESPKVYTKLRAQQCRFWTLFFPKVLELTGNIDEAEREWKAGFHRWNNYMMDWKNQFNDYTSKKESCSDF

As usually defined, the IC50 is the concentration that gives 50% inhibition. A higher IC50 goes with a need for much substance. For the compound `C#CCNCCc1cccc(OC(=O)N(C)C)c1`, the IC50 turned out to be 2.7 µM in [1], 24 µM in data set [2], 0.22 µM at Acetylcholinesterase [3] and 0.21 µM against Butyrylcholinesterase [4].

With `C#CCN(C)C(C)Cc1cccc(OC(=O)N(C)CCCCCC)c1` (stereo not given), the concentration for half-maximal inhibition (IC50) on Acetylcholinesterase [5] amounted to 3.06 µM; in data set [12], 20 µM; against Butyrylcholinesterase [14] it was 0.72 µM; in [15], 1.5 µM. Also, the K obs was found to be 15 min⁻¹ in data set [6]; 55 min⁻¹ in data set [8]; 30 min⁻¹ in data set [9]; 63 min⁻¹ in data set [10]; 14 min⁻¹ in [11]; 23 min⁻¹ in data set [13]. Also, the “Bimolecular carbamoylation rate constant (ki)” value in data set [7] came out at 17.25 M⁻¹ s⁻¹.

For `CCN(C)C(=O)Oc1ccc2c(c1)CC(N)CC2` (stereo not given), on Acetylcholinesterase [16], it took 79.6 µM to reach half-maximal inhibition (IC50). In other words, the double-digit micromolar range.

With `C#CCN(C)C1CCc2c(OC(=O)N(C)CC)cccc21` (stereo not given), the figures for the half-maximal inhibitory concentration (IC50) against Acetylcholinesterase [17] and at Butyrylcholinesterase [18] were 14.9 µM and 0.79 µM, respectively.

On to `CCNC(=O)Oc1ccc2c(c1)C(N)CC2` (stereo not given), for which the concentration for half-maximal inhibition (IC50) at Acetylcholinesterase [19] was determined as 17.7 µM.

In the case of `CCN(C)C(=O)Oc1cccc2c1C(N)CC2` (stereo not given), the IC50 against Acetylcholinesterase [20] is 10.5 µM; in data set [21], above 1000 µM.

As for `COc1ccc(N(C)C(=O)Oc2ccc3c(c2)C(N)CC3)cc1` (stereo not given), the half-inhibitory concentration (IC50) against Acetylcholinesterase [22] was found to be 0.3 µM; against Butyrylcholinesterase [23], 9.91 µM.

As for `C#CCNC1CCc2ccc(OC(=O)NCCC)cc21` (stereo not given), in [24], it took 69 µM to reach half-maximal inhibition (IC50).

As for `CCN(C)C(=O)Oc1cccc2c1CCC2N` (stereo not given), the IC50 against Acetylcholinesterase [25] was 0.026 µM; in data set [26], 7.9 µM; in data set [21], above 1000 µM; against Butyrylcholinesterase [27], 0.054 µM.

For the compound `C#CCN(C)C1CCc2cccc(OC(=O)N(C)C)c21` (stereo not given), the half-inhibitory concentration (IC50) in data set [28] came out at 730 µM; in data set [29] it was 330 µM.

Take `CCN(C)C(=O)Oc1ccc2c(c1)C(N)CC2` (stereo not given): the IC50 in data set [30] was 12.9 µM; on Acetylcholinesterase [31], 19 µM; in data set [21] it was above 1000 µM; on Butyrylcholinesterase [32], 1.9 µM.

The compound `CCCCCCN(C)C(=O)Oc1ccc2c(c1)C(N)CC2` (stereo not given) yielded an IC50 against Acetylcholinesterase [33] of 0.53 µM.

For the origin of these results see ChEMBL document CHEMBL1135657, “Novel dual inhibitors of AChE and MAO derived from hydroxy aminoindan and phenethylamine as potential treatment for Alzheimer's disease” (J Med Chem, 2002).
